Key:
[1] = tested on: Artemia salina; assay: Cytotoxicity against Artemia salina assessed as induction of shrimp mortality incubated for 24 hrs; format: functional; details: for LC50: read-out: LD50 (the source's name)
[2] = Antiproliferative activity against mouse NIH/3T3 cells assessed as inhibition of cell proliferation incubated for 72 hrs by SRB assay; format: cell-based; details: NIH3T3, 72 h
Summary of the method: (§1)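 Seeded at 1 × 10^4 cells/well (MCF-7: EMEM + 10% FBS; MDA-MB-231: EMEM + 10% NuSerum; NIH3T3: DMEM + 5% NuSerum + 1% antibiotics). Exposed to 1.25–40 μM final (DMSO stock diluted in water) for 72 h at 37 °C, 5% CO2. Day-0 plate used. Fixed with TCA (10% final, 4 °C, 1 h), stained with 0.4% SRB, dye dissolved in 10 mM Tris. IC50 derived. Podophyllotoxin and 0.5% DMSO as controls.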

[3] = tested on: MCF7; assay: Antiproliferative activity against human MCF7 cells assessed as inhibition of cell proliferation incubated for 72 hrs by SRB assay; format: functional, cell-based; details: MCF7, 72 h; summary of the method: as §1
[4] = tested on: MDA-MB-231; assay: Antiproliferative activity against human MDA-MB-231 cells assessed as inhibition of cell proliferation incubated for 72 hrs by SRB assay; format: functional, cell-based; details: MDA-MB-231, 72 h; summary of the method: as §1

SMILES	Activity [1]	LC50 [1] [µM]	IC50 [2] [µM]	IC50 [3] [µM]	IC50 [4] [µM]
COc1c(C)c(O)c2c(=O)cc(-c3ccc(O)cc3)oc2c1C [SIDEROXYLIN]	Dose-dependent effect	80.1	> 40	14.7	36.9
COc1cc([C@@H]2c3cc4c(cc3[C@H](O)[C@H]3COC(=O)[C@H]23)OCO4)cc(OC)c1OC [PODOFILOX]	–	–	0.084	–	0.079
COc1c(C)c(O)c2c(=O)c(-c3ccc(O)cc3)coc2c1C	Dose-dependent effect	20.2	> 40	> 40	7

Reference: ChEMBL document CHEMBL3588840, “An Isoflavone from Leiophyllum buxifolium and Its Antiproliferative Effect” (J Nat Prod, 2015)
